Data from ChEMBL document CHEMBL1649384, “Synthesis and antiproliferative activity of novel symmetrical alkylthio- and alkylseleno-imidocarbamates” (Eur J Med Chem, 2011).

Experiments:
[1] = system: HT-29; assay: Cytotoxicity against human HT-29 cells after 72 hrs by MTT assay; assay type: functional; details: HT-29, 72 h; for CC50: read-out: LC50 (the source's name)
Outline: (§1)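 Cells seeded per well: Hep-G2 1×10⁴, HT-29 4×10³, K-562 4×10³, MCF-7 1.2×10⁴, MCF-10A 7×10³, PC-3 2×10³. MCF-10A were grown in supplemented MEBM at 37 °C, 5% CO₂. Five concentrations were tested between 0.01 and 100, with 72 h exposure. Formazan was read by A590. GI₅₀ was taken relative to untreated controls, from at least three independent experiments.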

[2] = system: MCF7; assay: Cytotoxicity against human MCF7 cells after 72 hrs by MTT assay; assay type: functional; details: MCF7, 72 h; outline: as §1
[3] = Cytotoxicity against human MCF10A cells after 72 hrs by MTT assay; assay type: cell-based, MCF-10A; details: for GI50 at 72 h: MCF10A cells; for LC50 / TGI: mcf-10a, 72 h; outline: as §1
[4] = system: HepG2; assay: Cytotoxicity against human HepG2 cells after 72 hrs by MTT assay; assay type: functional; details: HepG2, 72 h; for CC50: read-out: LC50 (the source's name); outline: as §1
[5] = system: HT-29; assay: Cytotoxicity against human HT-29 cells after 72 hrs by CV method; assay type: functional; details: HT-29, 72 h
Outline: (§2)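 Crystal violet check of the MTT data: eight concentrations between 0.01 and 100, with 72 h exposure. Cells were fixed in 4% formaldehyde for at least 20 min, then stained with 0.1% crystal violet for 30 min. GI₅₀ is the concentration halving growth relative to untreated controls.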

[6] = system: PC-3; assay: Cytotoxicity against human PC3 cells after 72 hrs by MTT assay; assay type: functional; details: PC-3, 72 h; for CC50: read-out: LC50 (the source's name); outline: as §1
[7] = system: K562; assay: Cytotoxicity against human K562 cells after 72 hrs by MTT assay; assay type: functional; details: K562, 72 h; for CC50: read-out: LC50 (the source's name); outline: as §1
[8] = system: PC-3; assay: Cytotoxicity against human PC3 cells after 72 hrs by CV method; assay type: functional; details: PC-3, 72 h; outline: as §2

Compound | GI50 [1] [µM] | TGI [1] [µM] | CC50 [1] [µM] | GI50 [2] [µM] | LC50 [2] [µM] | TGI [2] [µM] | GI50 at 72 h [3] [µM] | LC50 [3] [µM] | TGI [3] [µM] | GI50 [4] [µM] | TGI [4] [µM] | CC50 [4] [µM] | GI50 [5] [µM] | GI50 [6] [µM] | TGI [6] [µM] | CC50 [6] [µM] | GI50 [7] [µM] | TGI [7] [µM] | CC50 [7] [µM] | GI50 [8] [µM]
C[Se]/C(=N\C(=O)c1ccco1)NC(=O)c1ccco1 | 5e-05 | > 100 | > 100 | 0.03 | > 100 | 88.9 | 5.94 | 98.07 | 40.16 | 0.76 | 8.66 | > 100 | 1 | 0.36 | 56.7 | > 100 | 8.78 | > 100 | > 100 | 0.16
C[Se]/C(=N\C(=O)c1sccc1Cl)NC(=O)c1sccc1Cl | 0.0049 | > 100 | > 100 | 0.3 | > 100 | 31.2 | 3.16 | 7.82 | 5.49 | 0.69 | 4.02 | 8.67 | 0.0059 | 0.97 | 7.03 | > 100 | 4.81 | 28.5 | 90 | 0.24
C[Se]/C(=N\C(=O)c1csc([N+](=O)[O-])c1)NC(=O)c1csc([N+](=O)[O-])c1 | 0.00063 | > 100 | > 100 | 0.00076 | > 100 | 28.1 | 1.95 | 7.53 | 4.74 | 0.62 | 1.55 | 10 | 7.1 | 0.1 | 7.09 | > 100 | 4.98 | > 100 | > 100 | 0.11
C[Se]/C(=N\C(=O)c1cc(-c2ccccc2)nc2ccccc12)NC(=O)c1cc(-c2ccccc2)nc2ccccc12 | 0.46 | 90.7 | 90.7 | 0.49 | > 100 | 7.52 | 0.71 | 76.9 | 20.05 | 4.54 | 10.1 | 65.4 | 0.85 | 3.97 | 40.2 | > 100 | 5.8 | 30.6 | 73 | 3.72
C[Se]/C(=N\C(=O)c1ccno1)NC(=O)c1ccno1 | 0.00079 | > 100 | > 100 | 9e-05 | > 100 | 57.5 | 2.89 | 63.94 | 15.41 | 0.51 | 9.35 | > 100 | 4.9 | 0.09 | 39.3 | > 100 | 0.87 | 45.6 | > 100 | 0.03
C[Se]/C(=N\C(=O)c1cc2ccccc2s1)NC(=O)c1cc2ccccc2s1 | 5.62 | > 100 | > 100 | 5.07 | 80.6 | 32.7 | 0.49 | 73.21 | 34.65 | 9.59 | 41 | 73.3 |  | 37.2 | 65.6 | 94 | 32.4 | 61 | 89.5 | 
CS/C(=N\C(=O)c1ccco1)NC(=O)c1ccco1 | 77.1 | > 100 | > 100 | 56.1 | > 100 | > 100 | 8.22 | 85.69 | 46.52 | > 100 | > 100 | > 100 |  | 56.2 | > 100 | > 100 | 64.8 | > 100 | > 100 | 
C[Se]/C(=N\C(=O)c1ccc2c(c1)OCO2)NC(=O)c1ccc2c(c1)OCO2 | 0.53 | > 100 | > 100 | 0.99 | > 100 | 52.8 | 5.58 | > 100 | 45.97 | 5.84 | 23.6 | 73.1 |  | 4.24 | 36.8 | > 100 | 9.23 | 46.3 | 85.2 | 
CS/C(=N\C(=O)c1sccc1Cl)NC(=O)c1sccc1Cl | 35.6 | > 100 | > 100 | 10.3 | > 100 | 57.1 | 0.09 | 64.11 | 23.72 | 65.2 | > 100 | > 100 |  | 24.7 | 57.4 | 90.1 | 37 | 78.9 | > 100 | 
O=C(/N=C(/NC(=O)c1cc(-c2ccccc2)nc2ccccc12)[Se]Cc1ccccc1)c1cc(-c2ccccc2)nc2ccccc12 | 6.07 | > 100 | > 100 | 8.46 | 97 | 45.6 | 8.46 | 97.04 | 45.56 | 25.8 | 52.4 | 78.9 |  | 39.3 | 97.1 | > 100 | 9.06 | 47.4 | 88.9 | 
CS/C(=N\C(=O)c1cc2ccccc2s1)NC(=O)c1cc2ccccc2s1 | 16.8 | 88.2 | 88.2 | 9.51 | 78.5 | 43.4 | 0.02 | 54.56 | 5.6 | 15.8 | 53 | 75.8 |  | 8.58 | 39.4 | 72.5 | 34.7 | 66.6 | 98.6 | 
O=C(/N=C(/NC(=O)c1cnc2ccccc2c1)[Se]Cc1ccccc1)c1cnc2ccccc2c1 | 26.1 | > 100 | > 100 | 23.6 | > 100 | > 100 | 23.6 | > 100 | > 100 | 8.54 | 48.9 | 90.3 |  | 34.8 | > 100 | > 100 | 29.3 | 72.6 | > 100 | 
CS/C(=N\C(=O)c1c2ccccc2nc2ccccc12)NC(=O)c1c2ccccc2nc2ccccc12 | 69.2 | > 100 | > 100 | 27.7 | > 100 | > 100 | 1 | > 100 | > 100 | 90.2 | > 100 | > 100 |  | 51.1 | 87.3 | > 100 | 45 | 76 | > 100 | 
O=C(/N=C(/NC(=O)c1sccc1Cl)[Se]Cc1ccccc1)c1sccc1Cl | 6.51 | > 100 | > 100 | 3.68 | > 100 | 28.3 | 3.68 | > 100 | 28.33 | 4.42 | 45.5 | > 100 |  | 52.7 | > 100 | > 100 | 7.63 | 95.8 | > 100 | 
